# Assay results reported in ChEMBL document CHEMBL1121685, “Development of new mitomycin C and porfiromycin analogues” (J Med Chem, 1981).
# How the values were obtained:
# Mus musculus [1] = assay: Effect of compound on total white blood cell count in BDG1 male mice, after intraperitoneal administration at a dose of 9.8 mg/kg on day 5; type: functional
# Summary of the method: (§1)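 Single ip dose given on day 0 to BDG₁ male mice. Total white blood cell count measured on days 3, 5 and 7, expressed as % change from control. Highest dose was at the LD₅₀, or at twice the optimal dose where so footnoted. Significance reported at p ≤ 0.05 and p ≤ 0.01. D marks death of one or more mice.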
# Mus musculus [2] = assay: Effect of compound on total white blood cell count in BDG1 male mice, after intraperitoneal administration at a dose of 7.4 mg/kg on day 3; type: functional; summary of the method: as §1
# Mus musculus [3] = species: Mus musculus; assay: Half-wave potential produced by the compound at their optimal dose; type: functional; design: unit not given here
# Mus musculus [4] = assay: Effect of compound on total white blood cell count in BDG1 male mice, after intraperitoneal administration at a dose of 7.4 mg/kg on day 7; type: functional; summary of the method: as §1
# Mus musculus [5] = assay: Effect of compound on total white blood cell count in BDG1 male mice, after intraperitoneal administration at a dose of 9.8 mg/kg on day 7; type: functional; summary of the method: as §1
# Mus musculus [6] = assay: Effect of compound on total white blood cell count in BDG1 male mice, after intraperitoneal administration at a dose of 5.5 mg/kg on day 3; type: functional; summary of the method: as §1
# Mus musculus [7] = species: Mus musculus; assay: Degree of leukopenia produced by compound is assessed form Percent change in white cells on days 5; type: functional
# Summary of the method: (§2)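 BDG₁ male mice received a single ip dose on day 0. The dose series topped out at the LD₅₀ level, or at twice the optimal dose for some agents. Total white blood cell count was taken on days 3, 5 and 7 and expressed as % change from untreated controls. Significance was set at p ≤ 0.05 or p ≤ 0.01.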
# Mus musculus [8] = assay: Effect of compound on total white blood cell count in BDG1 male mice, after intraperitoneal administration at a dose of 5.5 mg/kg on day 7; type: functional; summary of the method: as §1
# Mus musculus [9] = assay: Minimum effective dose that show activity against P-388 murine leukemia cells in CDF1 female mice, after intraperitoneal administration (optimal dose is 3.2 mg/kg); type: functional; conditions: P388, ip, read-out: MED
# Summary of the method: (§3)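 10⁶ P-388 ascites cells implanted ip in CDF₁ female mice. Six mice per dose, 10 saline-injected controls, and a concurrent mitomycin C reference group. %T/C = median survival time of treated/control × 100. MED is the lowest dose giving %T/C > 125. Therapeutic ratio = optimal dose/MED.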
# Mus musculus [10] = assay: Effect of compound on total white blood cell count in BDG1 male mice, after intraperitoneal administration at a dose of 9.8 mg/kg on day 3; type: functional; summary of the method: as §1
# Mus musculus [11] = assay: Effect of compound on total white blood cell count in BDG1 male mice, after intraperitoneal administration at a dose of 5.5 mg/kg on day 5; type: functional; summary of the method: as §1
# [12] = Therapeutic ratio is expressed as ratio of optimal dose and minimum effective dose; type: ADME; conditions: mouse; read-out: TR; summary of the method: as §3
# Mus musculus [13] = assay: Antitumor activity against P-388 murine leukemia cells in CDF1 female mice after intraperitoneal administration at the specified optimal dose of 3.2 mg/kg; type: functional
# Mus musculus [14] = assay: Effect of compound on total white blood cell count in BDG1 male mice, after intraperitoneal administration at a dose of 7.4 mg/kg on day 5; type: functional; summary of the method: as §1
# Mus musculus [15] = assay: Effect of compound on total white blood cell count in BDG1 male mice, after intraperitoneal administration at a dose of 4.22 mg/kg on day 5; type: functional
# Mus musculus [16] = assay: Effect of compound on total white blood cell count in BDG1 male mice, after intraperitoneal administration at a dose of 4.22 mg/kg on day 7; type: functional
# Mus musculus [17] = assay: Effect of compound on total white blood cell count in BDG1 male mice, after intraperitoneal administration at a dose of 5.63 mg/kg on day 7; type: functional
# Mus musculus [18] = assay: Effect of compound on total white blood cell count in BDG1 male mice, after intraperitoneal administration at a dose of 7.5 mg/kg on day 7; type: functional
# Mus musculus [19] = assay: Activity of compound dose of 0.5 mg/kg/day against Murine B-16 Melanocarcinoma in mice; type: functional
# Mus musculus [20] = assay: Effect of compound on total white blood cell count in BDG1 male mice, after intraperitoneal administration at a dose of 4.22 mg/kg on day 3; type: functional
# Mus musculus [21] = assay: Activity of compound dose of 8 mg/kg/day against Murine B-16 Melanocarcinoma in mice; type: functional
# Mus musculus [22] = species: Mus musculus; assay: Degree of leukopenia produced by compound is assessed form Percent change in white cells on day 3; type: functional; summary of the method: as §2
# Mus musculus [23] = assay: Effect of compound on total white blood cell count in BDG1 male mice, after intraperitoneal administration at a dose of 5.63 mg/kg on day 5; type: functional
# Mus musculus [24] = assay: Effect of compound on total white blood cell count in BDG1 male mice, after intraperitoneal administration at a dose of 3.16 mg/kg on day 3; type: functional
# Mus musculus [25] = assay: Effect of compound on total white blood cell count in BDG1 male mice, after intraperitoneal administration at a dose of 3.16 mg/kg on day 5; type: functional
# Mus musculus [26] = assay: Activity of compound dose of 1 mg/kg/day against Murine B-16 Melanocarcinoma in mice; type: functional
# Mus musculus [27] = assay: Effect of compound on total white blood cell count in BDG1 male mice, after intraperitoneal administration at a dose of 5.63 mg/kg on day 3; type: functional
# Mus musculus [28] = assay: Number of tumored survivors, 45 days after administration of compound at a dose of 1 mg/kg/day in mice; type: functional
# Mus musculus [29] = assay: Number of cured survivors, 45 days after administration of compound at a dose of 1 mg/kg/day in mice; type: functional
# Mus musculus [30] = assay: Effect of compound on total white blood cell count in BDG1 male mice, after intraperitoneal administration at a dose of 3.16 mg/kg on day 7; type: functional
# Mus musculus [31] = assay: Effect of compound on total white blood cell count in BDG1 male mice, after intraperitoneal administration at a dose of 7.5 mg/kg on day 5; type: functional
# Mus musculus [32] = assay: Activity of compound dose of 2 mg/kg/day against Murine B-16 Melanocarcinoma in mice; type: functional
# Mus musculus [33] = assay: Effect of compound on total white blood cell count in BDG1 male mice, after intraperitoneal administration at a dose of 7.5 mg/kg on day 3; type: functional
# Mus musculus [34] = assay: Number of tumored survivors, 45 days after administration of compound at a dose of 8 mg/kg/day in mice; type: functional
# Mus musculus [35] = assay: Activity of compound dose of 4 mg/kg/day against Murine B-16 Melanocarcinoma in mice; type: functional
# Mus musculus [36] = assay: Effect of compound on total white blood cell count in BDG1 male mice, after intraperitoneal administration at a dose of 1.27 mg/kg on day 5; type: functional; summary of the method: as §2
# Mus musculus [37] = assay: Effect of compound on total white blood cell count in BDG1 male mice, after intraperitoneal administration at a dose of 2.25 mg/kg on day 3; type: functional
# Summary of the method: (§4)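 Single ip dose given on day 0 to BDG1 male mice over a descending dose series. Total white blood cell count is expressed as % change from untreated control on days 3, 5 and 7. Significance is flagged at p ≤ 0.05 and p ≤ 0.01.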
# Mus musculus [38] = assay: Effect of compound on total white blood cell count in BDG1 male mice, after intraperitoneal administration at a dose of 2.25 mg/kg on day 7; type: functional; summary of the method: as §4
# Mus musculus [39] = assay: Effect of compound on total white blood cell count in BDG1 male mice, after intraperitoneal administration at a dose of 3 mg/kg on day 7; type: functional; summary of the method: as §4
# Mus musculus [40] = assay: Effect of compound on total white blood cell count in BDG1 male mice, after intraperitoneal administration at a dose of 1.27 mg/kg on day 7; type: functional; summary of the method: as §2
# Mus musculus [41] = assay: Effect of compound on total white blood cell count in BDG1 male mice, after intraperitoneal administration at a dose of 3 mg/kg on day 3; type: functional; summary of the method: as §4
# Mus musculus [42] = assay: Effect of compound on total white blood cell count in BDG1 male mice, after intraperitoneal administration at a dose of 1.27 mg/kg on day 3; type: functional; summary of the method: as §2
# Mus musculus [43] = assay: Effect of compound on total white blood cell count in BDG1 male mice, after intraperitoneal administration at a dose of 1.69 mg/kg on day 5; type: functional; summary of the method: as §2
# Mus musculus [44] = assay: Effect of compound on total white blood cell count in BDG1 male mice, after intraperitoneal administration at a dose of 1.69 mg/kg on day 7; type: functional; summary of the method: as §2
# Mus musculus [45] = assay: Effect of compound on total white blood cell count in BDG1 male mice, after intraperitoneal administration at a dose of 2.25 mg/kg on day 5; type: functional; summary of the method: as §4
# Mus musculus [46] = assay: Effect of compound on total white blood cell count in BDG1 male mice, after intraperitoneal administration at a dose of 1.69 mg/kg on day 3; type: functional; summary of the method: as §2
# Mus musculus [47] = assay: Effect of compound on total white blood cell count in BDG1 male mice, after intraperitoneal administration at a dose of 3 mg/kg on day 5; type: functional; summary of the method: as §4
compound,measurement,setting,value
COC12[C@@H]3N[C@@H]3CN1C1=C(C(=O)C(Nc3cccnc3)=C(C)C1=O)[C@@H]2COC(N)=O (stereo not given in full),Change,Mus musculus [1],-42%
same,Change,Mus musculus [2],-43%
same,E1/2,Mus musculus [3],-0.31
same,Change,Mus musculus [4],-0.2%
same,Change,Mus musculus [5],24%
same,Change,Mus musculus [6],-41%
same,Change,Mus musculus [7],-33%
same,Change,Mus musculus [8],-14%
same,minimal effective dose,Mus musculus [9],< 0.2 mg/kg
same,Change,Mus musculus [10],-36%
same,Change,Mus musculus [11],-24%
same,selectivity ratio,[12],> 16
same,T/C,Mus musculus [13],211%
same,Change,Mus musculus [14],-46%
CO[C@@]12[C@H](COC(N)=O)C3=C(C(=O)C(C)=C(N)C3=O)N1C[C@@H]1N[C@@H]12 [MITOMYCIN],Change,Mus musculus [15],-53%
same,Change,Mus musculus [16],-1%
same,Change,Mus musculus [17],-26%
same,Change,Mus musculus [18],-53%
same,T/C,Mus musculus [19],122%
same,Change,Mus musculus [20],-55%
same,T/C,Mus musculus [21],164%
same,Change,Mus musculus [22],-42%
same,Change,Mus musculus [23],-58%
same,E1/2,Mus musculus [3],-0.45
same,Change,Mus musculus [24],-48%
same,Change,Mus musculus [25],-42%
same,T/C,Mus musculus [26],136%
same,Change,Mus musculus [27],-57%
same,Survivors,Mus musculus [28],1
same,Survivors,Mus musculus [29],1
same,minimal effective dose,Mus musculus [9],0.2 mg/kg
same,Change,Mus musculus [30],-38%
same,Change,Mus musculus [31],-67%
same,T/C,Mus musculus [13],178%
same,T/C,Mus musculus [32],159%
same,Change,Mus musculus [33],-58%
same,Survivors,Mus musculus [34],1
same,T/C,Mus musculus [35],193%
COC12[C@@H]3N[C@@H]3CN1C1=C(C(=O)C(N3CC3C)=C(C)C1=O)[C@@H]2COC(N)=O (stereo not given in full),Change,Mus musculus [36],-5%
same,Change,Mus musculus [37],-36%
same,Change,Mus musculus [38],-6%
same,Change,Mus musculus [39],-12%
same,Change,Mus musculus [40],18%
same,Change,Mus musculus [22],-24%
same,Change,Mus musculus [41],-37%
same,E1/2,Mus musculus [3],-0.32
same,Change,Mus musculus [42],-16%
same,minimal effective dose,Mus musculus [9],0.1 mg/kg
same,Change,Mus musculus [43],-5%
same,selectivity ratio,[12],32
same,T/C,Mus musculus [13],233%
same,Change,Mus musculus [44],3%
same,Change,Mus musculus [45],-32%
same,Change,Mus musculus [46],-24%
same,Change,Mus musculus [47],-39%
